A selection: hits, their analogues and other compounds. The true share with any hit is near 3.9%.
APP 5'UTR act: activates APP 5'UTR luciferase reporter. SH-SY5Y APP 5'UTR luciferase reporter, luminescence; zero percent = DMSO vehicle wells. activation, % at 2 µM. 190,000 compounds, 1% hits. AID 1276;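 active = activation above a set limit, based on mean plus 3 SD of controls, cut at about 140% in these data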
NF-kB neuron act: raises NF-kB expression in human neuronal cells. NF-kB reporter expression; active compounds read high. fold change at 12.5 µM. AID 1239. 190,000 compounds, 1.6% hits; in the data active = fold change above about 3.3
Rad51 HR inh: Rad51 (human) homologous recombination inhibition; inhibition, % at 10 µM; 200,000 compounds, 0.085% hits; hRad51 DNA strand exchange, fluorescence dequenching; AID 1385;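 active = inhibition above 40% at the single screening dose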
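Test system: preformed human Rad51 ssDNA filaments; also added: Donor/quencher-labelled 47-bp dsDNA substrate; doses: 10 µM final, single point; times: 37 °C 15-min filament assembly, 30-min compound preincubation, 15-min exchange; detection: FRET fluorescence dequenching, excitation 485 nm, emission 520 nm; read-out basis: Fluorescence-based percent inhibition, control- and blank-normalised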
STAT1 activator: STAT1 signaling activation; 200,000 compounds, 2.6% hits; activation (% of control), % at 5.5 µM; AID 932; NIH 3T3 STAT1-luciferase reporter, IFN-gamma, luminescence; 100% = IFN-gamma alone, no compound;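 active = activation above the screen-wide mean activation plus 3 SD, cut at about 130% in these data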
FLuc inhib CS: counter-screen for luciferase assay inhibitors: firefly luciferase inhibition. P08659. ATPLite firefly luciferase biochemical luminescence, 10 min. inhibition, % at 10 µM. 200,000 compounds, 1.5% hits. AID 1006;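 active = inhibition above about 50% when tested at 10 µM, limit read from the data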
Target sequence (P08659 whole entry, looked up): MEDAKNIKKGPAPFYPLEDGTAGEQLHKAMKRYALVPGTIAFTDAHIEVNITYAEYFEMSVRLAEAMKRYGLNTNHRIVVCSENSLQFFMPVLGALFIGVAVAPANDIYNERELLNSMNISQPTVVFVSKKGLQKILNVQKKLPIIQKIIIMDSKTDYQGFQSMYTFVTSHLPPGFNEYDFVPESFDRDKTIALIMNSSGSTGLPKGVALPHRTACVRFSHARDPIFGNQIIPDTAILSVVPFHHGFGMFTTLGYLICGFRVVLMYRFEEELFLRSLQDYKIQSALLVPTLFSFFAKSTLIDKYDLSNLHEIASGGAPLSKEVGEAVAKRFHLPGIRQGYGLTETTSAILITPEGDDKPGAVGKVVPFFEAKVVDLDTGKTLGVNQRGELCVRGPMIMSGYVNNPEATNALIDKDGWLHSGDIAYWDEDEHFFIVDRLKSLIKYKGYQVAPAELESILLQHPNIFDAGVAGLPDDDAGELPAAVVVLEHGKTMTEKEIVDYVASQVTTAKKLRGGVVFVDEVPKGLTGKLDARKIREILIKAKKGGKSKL
FLuc act counter: firefly luciferase counter-screen for stimulation assays; ATPlite luciferase biochemical, luminescence, 10 min; 0 = ATP-free wells, 1 = DMSO control; 200,000 tested, under 10 active; activation factor at 10 µM; P08659;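 active = luciferase activation factor, scaled between plate controls, of at least 2 with compound at 10 µM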
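assay system = Luciferase/luciferin detection reagent, cell-free biochemical luciferase assay | also added = ATP substrate | times = 10 min post-reagent at room temperature | measured by = luminescence from luciferase reaction | measure = luciferase activation, seen as luminescence increase over controls | benchmarks = low control with PBS replacing ATP, high control enzyme plus ATP without compound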
Hits are given with their value.

Results for O=C(O/N=C1\CCCc2ccccc21)c1cccs1 ?
APP 5'UTR act: inactive; NF-kB neuron act: inactive; Rad51 HR inh: inactive; STAT1 activator: inactive; FLuc inhib CS: 91; FLuc act counter: inactive

Results for O=C(COC(=O)c1ccccc1)c1ccc(Br)cc1 ?
APP 5'UTR act: inactive; NF-kB neuron act: inactive; Rad51 HR inh: inactive; STAT1 activator: inactive; FLuc inhib CS: 56; FLuc act counter: inactive

What do the screens show for `O=C(O)/C=C\C(=O)Nc1ccc(F)c(F)c1F`?
Rad51 HR inh: inactive

What do the screens show for `NC(=S)NN=C(Cc1ccccc1)Cc1ccccc1`?
APP 5'UTR act: inactive; NF-kB neuron act: inactive; Rad51 HR inh: inactive; STAT1 activator: inactive; FLuc inhib CS: inactive; FLuc act counter: inactive

What do the screens show for `O=c1c(Cl)c(NCc2ccccc2Cl)cnn1C12CC3CC(CC(C3)C1)C2`?
APP 5'UTR act: inactive; NF-kB neuron act: inactive; STAT1 activator: inactive; FLuc inhib CS: inactive; FLuc act counter: inactive

What do the screens show for `c1ccc(-c2cc3c(nn2)CCc2nonc2-3)cc1`?
APP 5'UTR act: inactive; NF-kB neuron act: inactive; Rad51 HR inh: inactive; STAT1 activator: inactive; FLuc inhib CS: inactive; FLuc act counter: inactive

Results for CCOC(=O)N1CCN(c2c(-c3ccc(C)cc3)c(=O)c2=O)CC1 ?
APP 5'UTR act: inactive; NF-kB neuron act: inactive; Rad51 HR inh: 80; STAT1 activator: inactive; FLuc inhib CS: inactive; FLuc act counter: inactive

How did CC(C)c1ccc2oc(-c3ccc(N)cc3)nc2c1 do in these assays?
APP 5'UTR act: inactive; NF-kB neuron act: 3.4; Rad51 HR inh: inactive; STAT1 activator: inactive; FLuc inhib CS: 88; FLuc act counter: inactive

What do the screens show for `Cc1cnc(C(=O)Nc2ccc(F)cc2)cn1`?
APP 5'UTR act: inactive; NF-kB neuron act: inactive; Rad51 HR inh: inactive; STAT1 activator: inactive; FLuc inhib CS: inactive; FLuc act counter: inactive

What do the screens show for `CCOc1ccc(C(=O)Nc2ccccc2-c2ccccc2)cc1Cl`?
APP 5'UTR act: inactive; NF-kB neuron act: inactive; Rad51 HR inh: inactive; STAT1 activator: inactive; FLuc inhib CS: inactive; FLuc act counter: inactive

What do the screens show for `Nc1cc(S(=O)(=O)Nc2cc(Cl)ccc2Cl)ccc1N1CCCC1`?
Rad51 HR inh: inactive

How did CC(C)(C)/C(COc1ccccc1[N+](=O)[O-])=N/O do in these assays?
APP 5'UTR act: inactive; NF-kB neuron act: inactive; Rad51 HR inh: inactive; STAT1 activator: inactive; FLuc inhib CS: inactive; FLuc act counter: inactive

What do the screens show for `O=C(Nc1nc2ccc(Cl)cc2s1)C1CCCO1` (centres undefined)?
APP 5'UTR act: inactive; NF-kB neuron act: 4.6; Rad51 HR inh: inactive; STAT1 activator: 144; FLuc inhib CS: inactive; FLuc act counter: inactive

Results for Brc1ccc(-c2nc(-c3cccnc3)no2)o1 ?
APP 5'UTR act: inactive; NF-kB neuron act: inactive; Rad51 HR inh: inactive; STAT1 activator: 131.5; FLuc inhib CS: inactive; FLuc act counter: inactive

How did Cc1ccc(/C=C/c2nnc(-c3cccs3)o2)cc1 do in these assays?
APP 5'UTR act: inactive; NF-kB neuron act: 5.15; Rad51 HR inh: inactive; STAT1 activator: inactive; FLuc inhib CS: 50.9; FLuc act counter: inactive

Results for C(=C\c1ccncc1)/c1ccccc1 ?
Rad51 HR inh: inactive

What do the screens show for `Cc1ccc2cc(C)c3nnc(SCc4ccc(C(=O)O)cc4)n3c2c1C`?
Rad51 HR inh: inactive

What do the screens show for `COC(=O)CC1=NN(c2nc3ccccc3s2)C(=O)/C1=C/N(C)C`?
APP 5'UTR act: inactive; NF-kB neuron act: inactive; Rad51 HR inh: inactive; STAT1 activator: inactive; FLuc inhib CS: 71.9; FLuc act counter: inactive

Results for CCOC(=O)c1c(C)[nH]c(C(=O)Nc2ccc(C)c(Cl)c2)c1C ?
APP 5'UTR act: 163; NF-kB neuron act: 3.8; Rad51 HR inh: inactive; STAT1 activator: inactive; FLuc inhib CS: inactive; FLuc act counter: inactive

What do the screens show for `Nc1c(C(=O)Nc2ccccc2)c2nc3ccccc3nc2n1-c1ccc(O)cc1`?
Rad51 HR inh: inactive

What do the screens show for `Brc1ccccc1C1CC(c2ccccc2)=Nc2ccccc2N1` (centres undefined)?
APP 5'UTR act: 149; NF-kB neuron act: inactive; Rad51 HR inh: inactive; STAT1 activator: 135; FLuc inhib CS: inactive; FLuc act counter: inactive

How did COc1cccc(Oc2nnnn2-c2ccccc2)c1 do in these assays?
APP 5'UTR act: inactive; NF-kB neuron act: inactive; Rad51 HR inh: inactive; STAT1 activator: 131.0; FLuc inhib CS: inactive; FLuc act counter: inactive

What do the screens show for `CC(C)c1ccc(-n2cnn(-c3ncccc3[N+](=O)[O-])c2=O)cc1`?
APP 5'UTR act: 140; NF-kB neuron act: 8.6; Rad51 HR inh: inactive; STAT1 activator: inactive; FLuc inhib CS: 54; FLuc act counter: inactive

Results for CC(C)COc1ccc(-c2nnc(-c3ccco3)o2)cc1 ?
APP 5'UTR act: 187.2; NF-kB neuron act: 4.26; Rad51 HR inh: inactive; STAT1 activator: inactive; FLuc inhib CS: 60.3; FLuc act counter: inactive

How did CCOc1cc(/C=N/N=C(N)N)ccc1OCc1ccc(Cl)cc1 do in these assays?
APP 5'UTR act: inactive; NF-kB neuron act: inactive; Rad51 HR inh: inactive; STAT1 activator: inactive; FLuc inhib CS: inactive; FLuc act counter: inactive

Results for COc1ccc2c(CC(=O)Nc3ccc(OC)nc3)coc2c1 ?
APP 5'UTR act: inactive; NF-kB neuron act: inactive; Rad51 HR inh: inactive; STAT1 activator: inactive; FLuc inhib CS: inactive; FLuc act counter: inactive

How did CCS(=O)(=O)N1CCN(c2ccc([N+](=O)[O-])c(NCC3CCCO3)c2)CC1 (centres undefined) do in these assays?
APP 5'UTR act: inactive; NF-kB neuron act: inactive; STAT1 activator: inactive; FLuc inhib CS: inactive; FLuc act counter: inactive

What do the screens show for `O=C(N/N=C/c1ccc([N+](=O)[O-])o1)c1cc(-c2cccc(Br)c2)nc2ccccc12`?
APP 5'UTR act: inactive; NF-kB neuron act: inactive; Rad51 HR inh: inactive; STAT1 activator: inactive; FLuc inhib CS: inactive; FLuc act counter: inactive

How did Cc1ccc(C(=O)N/N=C2\CCCc3ccccc32)c(C)c1 do in these assays?
APP 5'UTR act: inactive; NF-kB neuron act: inactive; Rad51 HR inh: inactive; STAT1 activator: 128.8; FLuc inhib CS: inactive; FLuc act counter: inactive

Results for O=C(Nc1cccc(S(=O)(=O)Nc2ccc(Cl)cc2)c1)c1ccc(Cl)nc1 ?
APP 5'UTR act: inactive; NF-kB neuron act: inactive; Rad51 HR inh: inactive; STAT1 activator: inactive; FLuc inhib CS: inactive; FLuc act counter: inactive

How did CC1=NN(c2nc3ccccc3[nH]2)C(=O)/C1=C/N(C)C do in these assays?
APP 5'UTR act: inactive; NF-kB neuron act: inactive; Rad51 HR inh: inactive; STAT1 activator: inactive; FLuc inhib CS: 94; FLuc act counter: inactive

What do the screens show for `COc1ccc2c(c1)CCC(C)N2C(=O)C(=O)c1c[nH]c2ccccc12` (centres undefined)?
Rad51 HR inh: inactive

What do the screens show for `CC(C)COc1ccc(C(=O)Nc2ccccc2[N+](=O)[O-])cc1`?
APP 5'UTR act: inactive; NF-kB neuron act: inactive; Rad51 HR inh: inactive; STAT1 activator: 132.8; FLuc inhib CS: inactive; FLuc act counter: inactive

Results for C(=N\Nc1ccccn1)/c1ccc2c(c1)OCCO2 ?
APP 5'UTR act: 140; NF-kB neuron act: inactive; Rad51 HR inh: inactive; STAT1 activator: 137; FLuc inhib CS: 78; FLuc act counter: inactive
